Screens from PubChem.
core dimer inh: blocks dimerization of HCV core protein. TR-FRET GST/Flag-core106 dimerization, 1536-well. inhibition, % at 5 µM. 300,000 tested, 0.33% active. AID 1899;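 active = inhibition above the mean of all tested compounds plus 3 SD, set per screening campaign, cut at about 45% in these data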
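System – GST-tagged and Flag-tagged HCV core protein residues 1-106 · Repeats – one well for each compound · Technique – TR-FRET 671 and 617 nm emission · Doses – one concentration, 5 µM, in 0.5% DMSO · Times – 4 h, 22.5 °C incubation · Also added – Eu donor and XL665 acceptor anti-tag antibodies · Measure – percent inhibition of core106 dimerization signal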
IMP-1 inhibitor: inhibitors of Pseudomonas aeruginosa IMP-1 metallo-beta-lactamase; 290,000 tested, 0.45% active; purified IMP-1, nitrocefin hydrolysis, epi-absorbance fluorescence; inhibition, % at 5.6 µM;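 active = inhibition above the mean plus 3 SD of all compounds in the same screening run, cut at about 4.5% in these data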;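 also: 0% = IMP-1 with DMSO and 100% = DMSO wells lacking enzyme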
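System: purified recombinant IMP-1 beta-lactamase. Medium: Zinc- and detergent-supplemented HEPES buffer, pH 7.1. Compound: one 5.6 µM dose […]. Schedule: 15 min preincubation plus 25 min reaction at 25 °C. Technique: Epi-absorbance fluorescence, 480 nm excitation, 530 nm emission.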
DNA FID counter: counter-screen for HCV NS3 helicase inhibitors: DNA intercalator displacement; DNA fluorescent intercalator displacement, fluorescence; inhibition, % at 7.9 µM; 290,000 tested, 0.17% active; in the data active = inhibition above about 37%;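 also: 0% = vehicle and 100% = reference compound; higher means more ethidium bromide displaced from hairpin DNA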
VIM-2 inhibitor: blocks Pseudomonas aeruginosa VIM-2 metallo-beta-lactamase; purified VIM-2, nitrocefin hydrolysis, epi-absorbance fluorescence; inhibition, % at 5.6 µM; AID 1527; 290,000 tested, 0.89% active;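 active = inhibition above the mean of all tested compounds plus 3 SD, cutoff set per screening run, cut at about 7.5% in these data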;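 also: red hydrolysis product quenches plate fluorescence so inhibitors raise well fluorescence; 0% = enzyme with DMSO and 100% = DMSO without enzyme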
Starred values were filed as active, the others as inactive; nt = not tested or not shown. Sampled rows, rich in hits. Any-hit rate of the full collection: about 1.6%.

SMILES	core dimer inh	IMP-1 inhibitor	DNA FID counter	VIM-2 inhibitor
C/C(=N\Nc1nc(-c2ccc(C)cc2C)cs1)c1cc2ccccc2oc1=O	51*	-4	-5	-5
CCOc1ccccc1CNC(=O)C1CCC(=O)N1C(C)C (configuration not stated)	-4	-5	0	-2
O=C(NNC(=O)c1nn(-c2ccc(F)cc2)ccc1=O)c1ccccc1Cl	-6	8.4*	-5	-3
O=C(CN(Cc1cccs1)C(=O)CN1C(=O)COc2ccccc21)NCc1ccco1	7	5.4*	-5	0
CN(CC(=O)Nc1ccc(F)cc1)C(=O)c1cc(-c2ccco2)nc2ccccc12	50*	nt	nt	nt
CCC(C(=O)O)N1C(=O)c2ccccc2C1=O (configuration not stated)	0	-2	2	-1
CCCNC(=O)c1ccc(N2CCC3(CC2)CC(c2ccccc2)=NO3)c(NC(=O)Cc2ccc(F)cc2)c1	22	9.9*	-26	-1
CCCn1c2c(c(O)c(C(=O)Nc3ccc(OC)cc3)c1=O)CCCC2	1	0	5	1
COc1cc(/C=C2\SC(=S)N(C(C(=O)O)c3ccccc3)C2=O)cc(OC)c1OC (configuration not stated)	12	-2	-1	1
O=C1C=C(O)c2c(O)cccc2C1=O	-9	nt	nt	nt
COc1ccc(C(=O)c2coc3c2C(=O)C(=O)c2ccccc2-3)cc1	-1	12*	-9	5
CN(C)S(=O)(=O)c1cc(NC(=O)c2ccc(-n3ccnc3)c([N+](=O)[O-])c2)ccc1Cl	18	-3	-5	8.0*
Cc1ccc2nc(-c3ccccn3)cc(C(=O)N3CCN(c4ncccn4)CC3)c2c1	8	-2	-4	-2
COc1ccccc1NC(=O)C1Cc2ccccc2CN1C(=O)c1ccco1 (configuration not stated)	21	-3	-21	-2
COc1cc(/C=N/Nc2ncnc3sc4c(c23)CCC4)ccc1O	nt	-1	-9	10*
O=[N+]([O-])c1ccc(NCCCN2CCOCC2)c([N+](=O)[O-])c1	-3	-1	7	0
Cc1cccc2sc(N(CCCN(C)C)C(=O)c3sc4ccccc4c3Cl)nc12	4	-2	4	-1
COc1cccc(-c2nc(-c3ccc4c(c3)-c3ccccc3S4(=O)=O)c(-c3ccccc3)[nH]2)c1OC	39	4.8*	-14	-2
O=S(=O)(NC1CCCCC1N1CCCCC1)c1ccccc1 (configuration not stated)	0	0	-3	1
C#CCn1c(=NC(=O)c2ccc(S(=O)(=O)N3CCc4ccccc4C3)cc2)sc2cc(S(N)(=O)=O)ccc21	46	-1	-4	-1
O=C(CCCSc1nnc(-c2cccs2)n1CC1CCCO1)c1ccccc1 (configuration not stated)	8	-8	-36	9.7*
COc1cccc(CC2CC(=O)N(CCc3ccc4c(c3)OCO4)C2=O)c1 (configuration not stated)	10	-4	-23	0
Cc1ccc(N2CSC3=C(C#N)C(c4cccs4)CC(=O)N3C2)cc1 (configuration not stated)	18	5.6*	-10	0
O=C(NCCN1CCOCC1)c1ccc(CS(=O)(=O)c2c(Cl)cccc2Cl)o1	1	-3	0	-5
N#CC1=C(S)N(c2ccccc2)C(c2ccc(-c3cccc(Cl)c3)o2)NC1=O (configuration not stated)	32	7.5*	-15	-4
SMILES	core dimer inh	IMP-1 inhibitor	DNA FID counter	VIM-2 inhibitor
Cc1ccc(Nc2c3c(nc4ncnn24)CC(C)CC3)cc1 (configuration not stated)	1	-2	-22	-1
N#Cc1ccsc1NC(=O)CSc1ncnc2ccccc12	80*	-4	-16	-3
N/C(=N\OC(=O)/C=C/c1ccccc1)c1ccccn1	1	-2	-6	-2
NC(=O)c1cc(-c2csc(NCCc3ccccc3)n2)ccc1O	0	5.0*	0	0
COc1ccc(OC)c(N2CC(O)(c3cccs3)[N+]3=C2SCCC3)c1 (configuration not stated)	-2	-1	11	8.2*
COc1ccc(CCN2C(=NC(=O)CCC(=O)O)SC3CS(=O)(=O)CC32)cc1OC (configuration not stated)	0	-3	0	-1
COc1ccc2ccccc2c1/C=N/N1C(=O)CSC1=S	11	22*	-13	0
O=C(O)CCC(=O)Nc1nc2nccc(-c3ccccc3)n2n1	3	-3	-3	-2
COc1ccc(-c2coc3c(C)c4oc(=O)c(CCC(=O)O)c(C)c4cc23)cc1	24	-1	-15	11*
COC(=O)c1cccc(NC(=O)CSc2nnc(C)o2)c1	7	7.5*	-4	-4
Cc1c(OCC(=O)N2CCC(C(=O)O)CC2)ccc2c3c(c(=O)oc12)CCCC3	4	-4	-35	4
Cc1ccc2nc(C)c3c(c2c1)N(c1ccc(F)cc1)CC3	1	-1	4	11*
Cc1cc(C)c2nc(-c3ccccn3)cc(C(=O)Nc3ccc(S(=O)(=O)Nc4onc(C)c4C)cc3)c2c1	60*	0	-17	0
O=C(OCC(=O)c1ccc(Cl)s1)c1cnccn1	54*	0	-2	-3
O=C(Nc1ccc(Cl)c(Cl)c1)Nc1nnc(-c2ccncc2)s1	87*	-3	-3	-6
C#CCn1c(=NC(=O)c2sc3ccccc3c2Cl)sc2cc(S(N)(=O)=O)ccc21	66*	-5	-5	-3
CCn1c(SCC(=O)NCc2ccco2)nnc1C1CCCC1	-1	-1	-12	-1
COc1ccccc1C1NC(=O)NC(C)=C1C(=O)Nc1cccc(C)c1C (configuration not stated)	1	5.0*	-9	0
CCCCc1ccc(C2C(C#N)=C(N)SC(N)=C2C#N)s1	59*	3	-2	0
COc1cccc(C(=O)NC2CC(C)(C)NC(C)(C)C2)c1OC	2	16*	-1	-2
CCCCn1c(O)c(/C=C/C=C/C=Nc2ccccc2)sc1=S	63*	1	-15	-1
CCN(CC)CCSc1nc2ccccc2c(=S)n1-c1ccccc1	-4	-2	45*	3
Cc1c(CC(=O)N[C@@H](C)C(=O)O)c(=O)oc2c(C)c3occ(-c4ccccc4)c3cc12	nt	-2	-15	10*
CCOC(=O)c1[nH]c2ccc(F)cc2c1NC(=O)c1ccccc1C(=O)O	nt	3	3	9.8*
CCOc1nc(Nc2ccc(OC)cc2)nc(OCC)n1	3	-3	-8	0
CC(=O)N(c1ccccc1)C1SC(=O)N(c2ccccc2)C1=O (configuration not stated)	5	6.5*	-1	3
CCCc1ccc(C2C3=C(CC(C)(C)CC3=O)NC3=C2C(=O)c2ccccc23)cc1 (configuration not stated)	15	-3	-4	-2
CCOc1ccc(S(=O)(=O)Nc2cc(SCC(=O)O)c(O)c3ccccc23)cc1	nt	4	-16	10*
Cc1c(CC(=O)N[C@@H](C)C(=O)O)c(=O)oc2cc3occ(-c4ccccc4)c3cc12	8	-1	-18	-1
